Compound activity from PubChem BioAssay.
The list is not random: actives were taken first. Their share in the collection is about 2.7%.
OX1R antag-1 – human HCRTR1 antagonism | O43613 | actives 0.43% (n = 330,000) | inhibition, % at 5 µM | CHO/OX1R cells, Fluo-8 calcium fluorescence, orexin A;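 active means inhibition above its plate's threshold, mean inhibition of all tested compounds on the plate plus 3 SD, cut at about 37% in these data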;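 further: 0% = orexin A challenge wells and 100% = SB-334867-A antagonist wells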
Target sequence (O43613 whole entry, looked up): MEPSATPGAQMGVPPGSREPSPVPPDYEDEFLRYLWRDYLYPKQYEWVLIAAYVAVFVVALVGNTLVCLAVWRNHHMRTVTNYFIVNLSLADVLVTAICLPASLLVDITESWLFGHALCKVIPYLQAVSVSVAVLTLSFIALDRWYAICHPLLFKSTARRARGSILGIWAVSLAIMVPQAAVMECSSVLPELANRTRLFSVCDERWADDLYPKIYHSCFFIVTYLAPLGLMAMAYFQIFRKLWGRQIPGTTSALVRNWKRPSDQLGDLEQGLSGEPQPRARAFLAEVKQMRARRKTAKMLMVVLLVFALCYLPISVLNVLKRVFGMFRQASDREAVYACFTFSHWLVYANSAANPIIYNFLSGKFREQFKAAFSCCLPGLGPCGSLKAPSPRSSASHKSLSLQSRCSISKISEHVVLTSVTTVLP
CHO parental Ca – counter-screen for OX1R antagonists: effect in parental CHO cells | parental CHO-K1, ATP-induced calcium, Fluo-8 fluorescence | inhibition, % at 5.6 µM | actives 0.63% (n = 330,000) | AID 463079;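 active means inhibition above that plate's mean sample inhibition plus 3 SD, cut at about 26% in these data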;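 further: 0% = ATP-challenged DMSO wells and 100% = DMSO wells without ATP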
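Assay system – parental CHO cells · Reagent – ATP stimulus · Detection – intracellular calcium via Fluo-8 no-wash fluorescent dye · Evaluation – percent inhibition of ATP-evoked calcium rise, normalized to controls · Controls – ATP wells versus no-ATP DMSO wells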
OXTR potentiator – potentiates the human oxytocin receptor response | CHO-OTR cells, Fluo-8 calcium fluorescence, potentiator mode; 0% = oxytocin EC15, 100% = EC100 | P30559 | actives 0.061% (n = 320,000) | activation, % at 3 µM;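 active means activation above that plate's cutoff, the mean activation of tested compounds plus 3 SD, cut at about 6.6% in these data, passing the limit was not always enough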;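 further: 100% uses oxytocin at 75 nM as the full agonist control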
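Assay system: CHO cell line stably expressing human OTR. Reagent: EC15 oxytocin agonist. Dosing: single dose, 3.0 µM nominal final compound concentration. Timing: compound 6 min at room temperature before oxytocin, 100 s read. Signal: kinetic Fluo-8 calcium fluorescence. Controls: oxytocin EC15 low and EC100 high.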
V1aR counter – V1a receptor agonism, counter-screen for OXTR agonists. P37288. CHO-V1R cells, Fluo-8 calcium fluorescence, agonist mode; 0% DMSO, 100% 3 nM vasopressin. activation, % at 3 µM. actives 0.25% (n = 320,000);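 active means activation above the mean activation of all tested compounds plus 3 SD, per screening run, cut at about 20% in these data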;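 further: signal is peak over basal fluorescence ratio across a 100 second FLIPR read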
OXTR ag – human OXTR agonism | P30559 | CHO-OTR cells, Fluo-8 calcium fluorescence; normalized: DMSO 0%, oxytocin 100% | activation, % at 3 µM | AID 2435 | actives 0.32% (n = 320,000);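 active means activation above the mean of all tested compounds plus 3 SD, cutoff set per screening run, cut at about 20% in these data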;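 further: peak over basal fluorescence ratio from a 100 s FLIPR kinetic read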
OX1R antag-2 – antagonists of human orexin 1 receptor (OX1R) | O43613 | actives 1.8% (n = 330,000) | OX1R-expressing cells, FRET antagonist read-out | AID 485270 | inhibition, % at 6.6 µM; in the data active means inhibition mostly above about 38%, no sharp cut-off; inactive means mostly below about 40%;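 further: 0% = agonist challenge alone and 100% = reference antagonist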
Starred values were filed as active, the others as inactive; . = not tested or not shown.

SMILES	OX1R antag-1	CHO parental Ca	OXTR potentiator	V1aR counter	OXTR ag	OX1R antag-2
COc1cc(CNCCO)cc(Br)c1OCc1ccccc1Cl	3.7	4.8	-5.5	10.3	9.5	5.0
CCc1ccc(N2CC(C(=O)Nc3ccc(S(=O)(=O)N4CCOCC4)cc3)CC2=O)cc1 (stereo unspecified)	-25.1	3.0	-10.0	-0.5	-1.5	5.1
COc1ccc([C@@H]2CC=C(C(=O)O)[C@H](c3ccc(F)cc3)N2S(=O)(=O)c2ccc(Cl)cc2)cc1	-23.9	-12.5	-21.4	0.8	-0.5	34.1
CNc1nc(N/N=C/c2cc3c(cc2[N+](=O)[O-])OCO3)nc(Nc2ccccc2)n1	-13.0	-23.9	-1.4	-1.1	-2.6	43.6*
O=C1CCC/C(=N/NC(=O)c2sc3ccccc3c2Cl)C1	-3.9	12.9	-7.2	32.0*	12.0	8.8
O=C1CN(C(=O)COC(=O)c2ccc([N+](=O)[O-])s2)c2ccccc2N1	-12.7	-11.0	-5.9	1.6	1.5	45.0*
COc1ccc(C(=O)c2ccc(N(C)C)cc2)c(OC)c1	-10.1	-18.3	-11.0	0.5	-1.2	7.3
CCC(C)NC(=O)C1CCC(CNS(=O)(=O)c2cccc3nsnc23)CC1 (stereo unspecified)	-8.2	-9.7	-7.7	0.7	-0.5	49.7*
COc1cc(OC)cc(C(=O)NCC(=O)NCc2ccccn2)c1	-10.2	-13.4	-0.7	0.3	2.5	1.5
COc1ccccc1Nc1ccncc1[N+](=O)[O-]	5.7	-7.2	-1.4	-0.3	-0.9	38.0
N#CC(C#N)=C1c2cc(S(=O)(=O)NCCO)ccc2-c2ccc(S(=O)(=O)NCCO)cc21	-9.2	-0.2	1.8	0.3	0.1	68.8*
Cc1nn(C)cc1C(=O)/C=C/c1ccc([N+](=O)[O-])cc1	-12.9	-17.9	-8.2	-0.2	-0.5	25.3
COCc1c(C(=O)OCc2nc3ccsc3c(=O)[nH]2)oc2ccccc12	10.5	-19.6	0.3	-0.5	-1.1	28.3*
O=C(NC(=O)c1ccccc1O)c1ccc(C(F)(F)F)cc1	8.6	6.3	-21.2	17.5	14.5	23.8
Cn1cc(/C=C/c2cc[n+](C)cc2)c2cc(F)ccc21	-7.6	-7.3	2.1	3.5	4.3	44.0*
CCN(Cc1ccccc1)S(=O)(=O)c1ccccc1Br	-10.2	-15.2	.	.	.	28.5
Cc1cc(C(=O)CSc2nc3ccccc3o2)c(C)n1CC1CCCO1 (stereo unspecified)	39.3*	32.0	-27.0	6.3	8.0	64.3
Cc1ccc(C(=O)N2CC(C)OC(C)C2)cc1S(=O)(=O)N1CCCCC1 (stereo unspecified)	4.2	-1.3	-0.1	-0.6	0.1	-2.0
Cc1cccc(N2CCN(C(=O)COc3ccc4c(c3)CCC4)CC2C)c1 (stereo unspecified)	-25.2	-23.7	-5.3	-1.3	-2.2	5.2
CCOc1ccc(NC(=O)c2cccc(OC(=S)N3CCC(C)CC3)c2)cc1	-36.4	-11.1	-10.1	-0.3	-1.6	21.6
CN1/C(=C\C(=O)COC(=O)Cn2nnc(-c3ccccc3)n2)C(C)(C)c2ccccc21	36.6	54.1*	-12.2	6.0	4.2	31.2
O=C(c1cnn2c(-c3ccccc3)cc(-c3ccccc3)nc12)N1CCN(Cc2ccccc2)CC1	-24.0	-26.1	-7.8	-0.2	-0.9	25.1
Cc1cc(C(=O)OCC(=O)NCc2cccs2)ccc1[N+](=O)[O-]	1.3	-13.4	-0.2	3.1	2.3	16.2
CC(=O)c1ccc(NC(=S)NCc2ccc(Cl)cc2Cl)cc1	40.3*	39.9*	-14.1	10.0	16.4	30.0
CCCCN(Cc1ccco1)C(=O)C1CCCN(c2ncnc3c2nc2n3CCCCC2)C1 (stereo unspecified)	5.6	-19.4	-19.8	-1.6	5.2	39.7*
SMILES	OX1R antag-1	CHO parental Ca	OXTR potentiator	V1aR counter	OXTR ag	OX1R antag-2
COC(=O)c1ccc(/C(O)=C(\C#N)c2nc3ccccc3s2)cc1	-10.9	7.1	-9.1	9.6	9.2	50.3
CCn1c2ccccc2c2cc(/C=N/NC(=O)c3ccc(O)cc3)ccc21	9.3	-21.0	7.7	-1.3	-2.4	75.6*
c1ccc(-c2c(-c3ccccc3)n(Cc3ccco3)c3ncnc(NCCCn4ccnc4)c23)cc1	21.1	27.7	-12.5	1.4	-0.7	53.5*
NS(=O)(=O)c1ccc(NC(=O)COC(=O)c2ccc([N+](=O)[O-])s2)cc1	8.2	-0.9	2.2	0.0	0.5	37.0
CCn1c2ccccc2c2cc(/C=N/NC(=O)c3cc(O)cc(O)c3)ccc21	1.4	3.3	-4.0	8.2	-1.7	74.2
CC(CCc1ccccc1)N1CCN(C)CC1 (stereo unspecified)	9.4	-4.7	-8.1	1.7	0.2	15.5
O=C1Nc2ccc3sc4ccccc4c3c2C1=O	0.2	-7.9	-7.0	-0.5	-0.8	64.9*
CC(CNC(=O)CN1C(=O)NC2(CCOc3ccccc32)C1=O)c1ccccc1 (stereo unspecified)	-17.3	-22.8	-1.5	0.2	1.4	9.6
Cc1nn(-c2cc(C(F)(F)F)ccc2Cl)c2nc(C(Cl)(Cl)Cl)[nH]c(=O)c12	-12.2	-6.7	-17.4	-0.2	-2.8	39.9*
C[C@H](CO)N1C[C@H](C)[C@@H](CN(C)C)Oc2c(NS(=O)(=O)c3ccc(F)cc3)cccc2C1=O	4.2	-2.4	3.3	0.8	1.2	10.2
CCOc1ccc(NC(c2ccccc2)P(=O)(OC)OC)cc1 (stereo unspecified)	-21.3	-9.2	-1.7	1.6	1.9	4.7
O=C(COc1ccc(Nc2ccccc2)cc1)Nc1ccncc1	18.8	36.8*	-9.2	12.0	15.2	18.4
Cn1c(=O)c2c(ncn2CC(=O)N/N=C/C=C\c2ccccc2[N+](=O)[O-])n(C)c1=O	-5.8	-5.4	-0.6	0.8	0.9	14.8
CCCCCCCCCC(=O)NNC(=O)c1c(O)c2ccccc2n(CCC)c1=O	-3.9	7.4	-4.6	-0.1	0.0	7.2
COc1ccc(C(=O)NNC(=S)NC(=O)c2ccc(Cl)cc2)cc1	33.5	28.0	-21.8	76.5*	71.5*	-0.9
Cc1ccc(S(=O)(=O)N2[C@@H](c3ccccc3F)C(C(=O)O)=CC[C@H]2c2ccc(Cl)c(Cl)c2)cc1	-4.3	-10.2	-11.6	1.1	-1.4	66.9*
CC(C)(C)C(=O)OCCNc1nc(-c2ccccc2)nc2ccccc12	-12.9	-16.6	-4.5	1.0	-2.1	71.8*
CCOc1ccccc1NC(=O)N1CCc2ccccc2C1	-28.9	-21.2	0.9	-0.9	-2.0	28.8
O=C1N=C(O)CN1/N=C/c1ccc(-c2ccc([N+](=O)[O-])cc2)o1	-12.5	-19.5	-4.4	-0.9	-2.5	59.2*
